Experimental data: ChEMBL document CHEMBL1140381, “Design and studies of novel 5-substituted alkynylpyrimidine nucleosides as potent inhibitors of mycobacteria” (2005)
In brackets after ≈: the same amount, converted by molar mass.

Assays:
Type in all cases: functional
[1] = tested on: Mycobacterium tuberculosis variant bovis; test: Inhibition of growth of Mycobacterium bovis was determined using microplate alamar blue assay at 50 ug/mL concentration with compound dissolved in DMSO
Summary of the method: (§1)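 MABA in 7H9GC medium; M. bovis BCG or M. avium ATCC 25291 frozen inocula at 2.5 × 10⁵ CFU/mL final, 100× DMSO stocks diluted into medium. Incubated 6 days, then alamar blue plus 20% Tween-80 added once bacteria-only wells turned pink, read 24 h later by fluorescence. % inhibition = […]. Triplicate wells, three experiments, mean reported.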

[2] = tested on: Mycobacterium tuberculosis variant bovis; test: Inhibition of growth of Mycobacterium bovis was determined using microplate alamar blue assay at 100 ug/mL concentration with compound dissolved in DMSO; summary of the method: as §1
[3] = tested on: Mycobacterium tuberculosis variant bovis; test: Minimum inhibitory concentration against Mycobacterium bovis
Summary of the method: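 Alamar blue microplate assay in 7H9GC. BCG or M. avium ATCC 25291 at 2.5 × 10⁵ CFU/mL final, exposed to compound at 100, 50, 10 and 1 µg/mL in triplicate. Reagent added after 6+ days once growth controls turned pink, read after 24 h visually and by fluorescence. MIC₉₀ taken as the lowest concentration giving ~90% growth inhibition.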

[4] = tested on: Mycobacterium tuberculosis variant bovis; test: Inhibition of growth of Mycobacterium bovis was determined using microplate alamar blue assay at 10 ug/mL concentration with compound dissolved in DMSO; summary of the method: as §1
[5] = tested on: Mycobacterium tuberculosis variant bovis; test: Inhibition of growth of Mycobacterium bovis was determined using microplate alamar blue assay at 1 ug/mL concentration with compound dissolved in DMSO; summary of the method: as §1
[6] = tested on: Mycobacterium tuberculosis variant bovis; test: Inhibition of growth of Mycobacterium bovis was determined using microplate alamar blue assay at 0.5-1 ug/mL concentration with compound dissolved in DMSO

| Compound | inhibition at 50 µg/mL [1] [%] | inhibition at 100 µg/mL [2] [%] | MIC90 [3] [µg/mL] | inhibition at 10 µg/mL [4] [%] | inhibition at 1 µg/mL [5] [%] | Inhibition [6] [%] |
| --- | --- | --- | --- | --- | --- | --- |
| CCCCCCCCC#Cc1cn([C@H]2C[C@H](O)[C@@H](CO)O2)c(=O)[nH]c1=O | 50 | 90 | 100 (≈ 274 µM) | 0 | – | – |
| CCCCCCCCCCC#Cc1cn([C@H]2C[C@H](O)[C@@H](CO)O2)c(=O)[nH]c1=O | 90 | 90 | 50 (≈ 127 µM) | 70 | 25 | – |
| CCCCCCCCCCCCC#Cc1cn([C@H]2C[C@H](O)[C@@H](CO)O2)c(=O)[nH]c1=O | 90 | 90 | 10 (≈ 23.8 µM) | 90 | 33 | – |
| CCCCCCCCC#Cc1cn([C@H]2C[C@H](O)[C@@H](CO)O2)c(=O)nc1N | 90 | 90 | 50 (≈ 138 µM) | 10 | – | – |
| CCCCCCCCCCC#Cc1cn([C@H]2C[C@H](O)[C@@H](CO)O2)c(=O)nc1N | 90 | 90 | 10 (≈ 25.5 µM) | 90 | 25 | – |
| CCCCCC#Cc1cn([C@H]2C[C@H](O)[C@@H](CO)O2)c(=O)[nH]c1=O | 60 | 60 | – | – | – | – |
| CO[C@H]1/C=C/O[C@@]2(C)Oc3c(C)c(O)c4c(O)c(c(/C=N/N5CCN(C)CC5)c(O)c4c3C2=O)NC(=O)/C(C)=C\C=C\[C@H](C)[C@H](O)[C@@H](C)[C@@H](O)[C@@H](C)[C@H](OC(C)=O)[C@@H]1C [RIFAMPIN] | – | – | 1 (≈ 1.22 µM) | – | – | 100 |
